From the RNAGym collection of RNA variant scans (doi:10.1126/science.aae0568)
Fewer inactive variants are shown than the library holds.

B1: tRNA (parent)
chain: GUUCCGUUGGCGUAAUGGUAACGCGUCUCCCUCCUAAGGAGAAGACUGCGGGUUCGAGUCCCGUACGGAACG

Variants of: B1
Assay: yeast fitness relative to wild type (ratio to wild type); higher = fitter; tRNA-Arg(CCU), competitive growth, 37 C, YPD
How it was run: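 Amplicons of the tRNA-Arg(CCU) gene were sequenced, 100-nucleotide paired-end, from the start population and from each end population of a pooled yeast competition. The competition, in six parallel replicates, lasted 24 hours in YPD at 37°C. Fitness relative to wild type was calculated from changes in genotype frequencies. Genotypes had to have ≥ 100 starting reads, and estimates < 0.5 were set to 0.5.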

| Variant | yeast fitness |
| --- | --- |
| GUUCCGUUCGCGUAAUGGUAACGCGUCCCCCUCCUAAGGAGAAGACUGCGGGUUCGAGUCCCGUACGGAACG [G9C U28C] | 0.675 |
| GUUCGGUUGGCGUAAUGGAAACGGGUCUCCCUCAUAAGGAGAAGACUGCGGGUUUGAGUCCCGUACGGAACG [C5G U19A C24G C34A C55U] | 0.601 |
| GUUCCGUUGGCGUAAUGGUAACGCGUCUCCCUCCUAAGCAGAACACUGCGGGUUCCAGUCCCGUACGGAACG [G39C G44C G56C] | ≤ 0.5 |
| GUUCCGUUGGCGUGAUGGUAACGCGUCUCCCUCCUAUGGAGAAGACUGCGGGUUCGAGUCCCGUCCGGAACG [A14G A37U A65C] | 0.543 |
| GUUCCGUUGGCGUGAUGGUAACGCGCCUCCCUCCUAAGGAGAAGACUGCGGGUUCGAGUCCCGUACGAAACG [A14G U26C G68A] | 0.557 |
| GUUCCGUUGGCGUAAUGGUAACGUGUCUCCCUCCUAAGGAGUCGACUGCGGGUUCGAGUCCCGUACGGAACG [C24U A42U A43C] | 0.889 |
| GUUCCGUUGGCGUAAUGGUAACGGGUCUCCCUGCUCCGGAGCAGGCUGCGGGUUCGAGUCCCGUUCGGAACG [C24G C33G A36C A37C A42C A45G A65U] | ≤ 0.5 |
| GUUCCGUUGGCGUAAUGGUAGCGCGUCUCCCUCCUAAGGUGAAGACUGCGGCUUAGAGUCCCGUAGGGAACG [A21G A40U G52C C55A C66G] | 0.539 |
| GUUCCGUUGGCGUAAUGGUGACGCGUCUCCCCCCUAAGGAGAAGACUGCGGGUUCGGGUCCCGUACGGAACG [A20G U32C A57G] | 0.724 |
| GUUCCGUUGGCGUAAUGGUAACGCCUCUCCCUCCUAAGGAGAAGACUGUGAGUUCGGGUCCCGUACGGAACG [G25C C49U G51A A57G] | ≤ 0.5 |
| GUUCCGUUGGCGUAAUGGUAACGCGUCUCCUUCCCAAGGGGAAGACUGCGGGUUCGAGUCCCGUACGGAACG [C31U U35C A40G] | ≤ 0.5 |
| GUUGCGUUGGCGUAAUGGUAACGCGUCUCCCUCCGAAGGAGAAGACUGCGGGUUCGAGUCCCGUACGGACCG [C4G U35G A70C] | 0.552 |
| GGUCCGUUGGCGUAAUGGUAACGCGUCUCCCUCCUAAGGAGAAGACUGCCGGUUCGAGUCCCGUACGGAACG [U2G G50C] | 0.6 |
| GUUCCGUUGGCACAUUGGUAACGCGUCUCCCUCCUAAGGAGAAGACUGCGGGUUCGAGUCCCGUACGGAACG [G12A U13C A15U] | 0.507 |
| GUUCCGUUGGCGUACAGGUAGCGCGACUCUCUCCUAAGGAGAAGACUGCGGGUUCGAGUCACGUACGGAACG [A15C U16A A21G U26A C30U C61A] | 0.692 |
| GUUCCGUUGGCGUAAUGGUAACGCGUCUCCUUCCUAAGGAGAAGACCGCGGGUUCGAGUCCCGUACGGAACG [C31U U47C] | 0.934 |
| GUUCGGUUGGCGUAAUGGUAACGCGUCUCCCUCCUAAGGAGAUGACUGCGGGUUCGAGUCCCGUACGGUACG [C5G A43U A69U] | 0.62 |
| GUCCCGUUGGCGUAAUGGUAGCGCGUCUCCCUCCUAAAGAGAAGACUGCGGGUUCAAGUCCCGUACGGAACG [U3C A21G G38A G56A] | ≤ 0.5 |
| GUUCCGUUGGCCUAAAGGUAACGGGUCUCCCUCCUAAGGAGAAGACUCCGGGUUCGAGUCCCGUACGGAACG [G12C U16A C24G G48C] | ≤ 0.5 |

| Variant | yeast fitness |
| --- | --- |
| GUUCAGUUGGCGUAAUGGUAACGCGUCUCCCUUCUAAGGAGAAGACUGCAGCUUCGAGUCCCGUCCGGAACG [C5A C33U G50A G52C A65C] | ≤ 0.5 |
| GUUCCGUUGGCGUAAUGGUAACGCGUCUCCUUCCUAAGGCGAAGACUGCGGGUUCAUGUCCCGUACGGAACG [C31U A40C G56A A57U] | ≤ 0.5 |
| GUUCCGUUGGCGUAAUGGUAACGCGUCUGCCUCCUAAGGAGAAAACUGCGGGUUCGUGUCCCGUACGGAACG [C29G G44A A57U] | 0.553 |
| GUUCCGUUGGCGUAAUGGUAACGCGUCUCCCUCCUAAGGAGUAGACUGCGGGUACGAAUCCCGUACGGAACG [A42U U54A G58A] | ≤ 0.5 |
| GUUGCGUUAGCGUAAUGCUAACGCGUCUCCUUCCUAAGGAGAAGACGGCGGGUUCGAGUCCCGUACGGAACG [C4G G9A G18C C31U U47G] | ≤ 0.5 |
| GUUCCGUUGGCGUAAUGGUAACGCGUCUCCCUCCUAGGAGAAGGACUGCGGGUUCGAGUCCCGUACGGAACG [A37G G39A A40G G41A A43G] | ≤ 0.5 |
| GUACCGUGGGCGUAAUGGUAACGCGUAUCCCUCCUAAGGAGAAGACUGCGGGUUCGAGUCACGUACAGAACG [U3A U8G C27A C61A G67A] | ≤ 0.5 |
| GUUCCGUUGGCGUAAUGGUAACGCCUCUCCUACCUAAGGAGAAGACUGGGGGUUCGAGUUCCGUACGGAACG [G25C C31U U32A C49G C60U] | ≤ 0.5 |
| GUUCCGUUGGCGUAAUGGUAACGCGUCUCCCUCCUAAGGAGCAGACUGCGGGUUCGAGCCCCGUACGGAACG [A42C U59C] | 0.901 |
| GUUCCGUUGGCAUAAUGGUAACGCGUGUCCCUCCUAAGGAGAAGAAUGCGGGUUUGAGUCCCGUACGGAACG [G12A C27G C46A C55U] | 0.603 |
| GUUCCGUUGGCGUAAUGGUAACGCGUCUCCCUCCUAAGGAGAAGCCUGCGGGUUCGAGUCCCGUACGGCACG [A45C A69C] | 0.744 |
| GUUCCGUUGGCGUAAUGGUAACUCGUCUCACUCCUAAGGAGAAGACUGCGGGUUGGCGUCCGGUACGCAACG [G23U C30A C55G A57C C62G G68C] | ≤ 0.5 |
| GUUCCGUUGGCCUAAUGGUAACGCGUCUCCCUCCUAGGGAGAAGACUGCGGGUACGAGUCCCGUCCGGAACG [G12C A37G U54A A65C] | ≤ 0.5 |
| GUUCCGUUGGCGUAAUCGUAAGGAGUCUCCCUCCUAAGGAGAAGACUGCGGGUUCGAGUCCCGUACGGAACG [G17C C22G C24A] | ≤ 0.5 |
| GUUCCGUUGGCGUAAUGGUUACGCAUUUCCCUCCUAAGGAGAAGACUGCGGGUUCGAGUCCCGUACGGAACG [A20U G25A C27U] | 0.595 |
| GUUCCGUUGGCGUAAUGGUAACGCGACUCACUCCUAAGGAGAAGACUGCGGGUUCGAGUCCCGUCCGGAACG [U26A C30A A65C] | 0.511 |
| GUUCCGUUGGGGUAAUGGUAAGGCGUCUCCCUCCUAAGGAGAAGACUGCGGGUUCGAGUCCCGUACGGAACG [C11G C22G] | 0.675 |
| GUUCCGUUGGCGUAAUGGUAACGCGUCUCCUUCCUAUGGAGAAGACUGCGGGUUCGAGUGCCGUACGGAACG [C31U A37U C60G] | ≤ 0.5 |
| GUUCCGUUGGCGUAAUGGUAACGCGUCUCCCUCCUAAGGAGAAGAAUGCGGGUUCGUGUCCCGUACGCAACG [C46A A57U G68C] | 0.543 |
